In ChEMBL document CHEMBL1123794, “Synthesis, conformation, and dopaminergic activity of 5,6-ethano-bridged derivatives of selective dopaminergic 3-benzazepines” (J Med Chem, 1987):

What was measured:
[1] = biological target: D(1A) dopamine receptor (Rattus norvegicus) (UniProt P18901); assay: Inhibitory activity against Dopamine receptor D1 by displacement of [3H]fenoldopam from homogenated rat striatum
[2] = Tested for dopamine-sensitive adenylate cyclase stimulation expressed as %DA stimulation at 10 uM; assay type: functional
[3] = Tested for dopamine-sensitive adenylate cyclase stimulation; assay type: functional
[4] = biological target: D(2) dopamine receptor (Bos taurus) (UniProt P20288); assay: Inhibitory activity against Dopamine receptor D2 by displacement of [3H]spiroperidol from bovine pituitary at 10 uM
Chain of D(2) dopamine receptor (Bos taurus) (P20288 whole entry): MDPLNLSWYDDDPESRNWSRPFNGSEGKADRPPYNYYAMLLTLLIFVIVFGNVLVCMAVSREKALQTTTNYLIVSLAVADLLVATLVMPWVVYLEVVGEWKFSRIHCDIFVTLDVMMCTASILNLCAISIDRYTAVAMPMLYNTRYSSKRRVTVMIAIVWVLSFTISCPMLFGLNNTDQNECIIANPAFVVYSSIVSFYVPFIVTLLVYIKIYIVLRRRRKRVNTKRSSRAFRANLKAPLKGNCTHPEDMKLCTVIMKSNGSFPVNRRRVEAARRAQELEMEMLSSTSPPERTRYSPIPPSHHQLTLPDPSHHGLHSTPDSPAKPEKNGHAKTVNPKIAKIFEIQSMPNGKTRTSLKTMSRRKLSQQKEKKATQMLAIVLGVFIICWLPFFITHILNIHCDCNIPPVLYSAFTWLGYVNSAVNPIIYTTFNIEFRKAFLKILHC

[5] = Tested for dopamine-sensitive adenylate cyclase stimulation expressed as ED50; assay type: functional
Outline: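 EC50 is the concentration giving 50% of the maximal adenylate cyclase stimulation attainable with that same compound.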

Chain of D(1A) dopamine receptor (Rattus norvegicus) (P18901 whole entry): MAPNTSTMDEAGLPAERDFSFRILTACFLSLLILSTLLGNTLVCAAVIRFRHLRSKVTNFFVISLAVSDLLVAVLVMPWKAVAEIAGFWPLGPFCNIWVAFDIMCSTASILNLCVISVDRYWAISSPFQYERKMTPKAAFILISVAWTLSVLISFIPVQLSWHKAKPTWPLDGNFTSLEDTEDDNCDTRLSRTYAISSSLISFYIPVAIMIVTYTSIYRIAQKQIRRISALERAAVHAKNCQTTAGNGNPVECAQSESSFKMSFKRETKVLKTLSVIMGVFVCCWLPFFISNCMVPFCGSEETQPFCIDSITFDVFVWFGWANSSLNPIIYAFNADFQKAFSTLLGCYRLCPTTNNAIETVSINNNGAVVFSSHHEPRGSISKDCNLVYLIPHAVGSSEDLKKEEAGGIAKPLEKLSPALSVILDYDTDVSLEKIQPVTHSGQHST

| SMILES | K bind [1] [µM] | DA stim [2] [%] | Control [3] [%] | inhibition [4] [%] | ED50 [5] [nM] |
| --- | --- | --- | --- | --- | --- |
| Oc1cc2c3c(c1O)CC[C@H]3CNC[C@@H]2c1ccccc1 | 1.22 | 15 | 20 | 0 |  |
| Oc1cc2c3c(c1O)CC[C@@H]3CNC[C@@H]2c1ccccc1 | 0.024 | 62 |  | 14 | 430 |
| Oc1cc2c(cc1O)[C@@H](c1ccccc1)CNCC2 | 0.0051 | 66 |  |  | 63 |
| NCCc1ccc(O)c(O)c1 |  |  |  |  | 3500 |
